TWEAK-Fn14 inh – TWEAK-Fn14 signaling inhibition | inhibition, % at 10 µM | hit rate 2% among 360,000 | TWEAK-stimulated Fn14 reporter cells, luciferase luminescence, 8 h; in the data active = inhibition above about 50%
CaV13 ICDI inh – Disruptors of the CACNA1D IQ motif to Ca2+-dependent inactivation inhibitor domain association, primary screening, Förster resonance energy transfer in intact living …; hit rate 0.098% among 340,000; inhibition, % at 12.3 µM; HEK cells, CFP/YFP FRET ICDI-IQ, plate reader, 10 min; percent FRET-ratio fall versus neutral wells;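 active = mean replicate inhibition of at least 30% and at least 1% of replicates passing that level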;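 also: 0% = median of the neutral control wells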
LGR2 antag – inhibitors of bursicon-induced Drosophila LGR2 receptor cAMP signaling; HEK293 LGR2, CRE-luciferase, bursicon-stimulated, 4 h; inhibition, % at 9.99 µM; hit rate 0.35% among 380,000;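 active = drop in luminescence signal, shown as inhibition above about 50% in the replicate tests, limit read from the data, passing the limit was not always enough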;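 also: agonist challenge used bursicon conditioned medium at about half maximal strength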
TROY NFkB inh – blocks TROY-dependent signaling in reporter cells | AID 1347056 | Q293 LMP1-TROYcd NF-kB luciferase reporter, 4 h | hit rate 0.98% among 360,000 | inhibition, % at 10 µM;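 active = compounds whose plate-normalised and pattern-corrected inhibition of the luciferase reporter signal at the single screening dose is 50% or more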
Xi reactivation – X-chromosome reactivation activator | XiGFP mouse fibroblasts, % GFP-positive cells imaging, 3 d; cells co-treated with 5-aza-dC sensitizer; scaled so ellipticine positive control = 100% | hit rate 0.055% among 360,000 | activation, % at 7.58 µM;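 active = mean normalized replicate activation at least 10% and every replicate at or above 10%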;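 also: 0% = median of on-plate neutral control wells and 100% = ellipticine 6 µM median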
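assay system = SV40-immortalized XiGFP fibroblast cells, line 68-5-11 | buffer or medium = DMEM plus 5-aza-dC sensitizer | doses = single-point pinned compound dosing | times = 3-day compound exposure, then 15 min fixation at room temperature | benchmarks = positive control ellipticine, 6 µM final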
* marks the source's active call; other numbers are inactive results; ? = inconclusive; . = not tested or not shown; + = active, no number; ! = not confirmed by another sample. Shown are actives, neighbours in structure and some others; about 2% of the full set was active somewhere.

SMILES | TWEAK-Fn14 inh | CaV13 ICDI inh | LGR2 antag | TROY NFkB inh | Xi reactivation
CN(C)S(=O)(=O)N1CCC(Oc2cccc(C(=O)NCCC3=CCCCC3)c2)CC1 | 50.4* | -6.3 | 12.7 | 37.4 | 0.1
O=C(N/N=C/c1ccc(-c2cccc(C(F)(F)F)c2)o1)c1ccccc1Br | 59.0* | . | . | 65.5* | .
Cc1ccc(C(=O)Nc2cccc(C(F)(F)F)c2)cc1NC(=O)c1csc(-c2ccncc2)n1 | 31.8 | . | . | 9.6 | .
Cc1c(C(C)(C)C)s/c(=N/S(=O)(=O)c2ccccc2)n1C | 2.6 | -4.8 | . | 10.6 | 0.1
COc1ccc(OC)c(NC(=O)CSc2ncnc3c2cnn3-c2ccccc2Cl)c1 | 74.0* | . | . | 40.5 | .
CC(=O)CC(C)(C)n1nnc(-c2ccccc2)n1 | 92.2* | -5.2 | -8.0 | -2.6 | .
O=C(/C=C/c1ccccc1)Nc1cc(NC(=O)/C=C/c2ccccc2)cc(C(=O)O)c1 | 1.5 | 0.9 | 29.8 | -4.0 | 0.7
NCC[C@H]1CC[C@@H](NC(=O)CCN2CCCCC2)[C@H](CO)O1 | . | . | -27.9 | . | 0.2
CCOC(=O)c1cn[nH]c1NC(=S)Nc1ccc(Cl)cc1 | 60.5* | -4.6 | -16.0 | 61.0* | 0.0
CC(C)(C)c1ccc(/C=C/C(=O)NC2=NCCS2)cc1 | 50.4* | . | . | 53.4* | .
CC(C(=O)O)c1ccc(N2Cc3ccccc3C2=O)cc1 (configuration not stated) | 69.8* | -4.4 | . | 8.5 | -0.1
O=C1c2ccc(Cl)cc2S(=O)(=O)c2cccc(C(=O)N3CCC(Cc4ccccc4)CC3)c21 | -55.7 | -11.2 | ? | 65.4* | 0.1
CCCC#Cc1cnc2c(c1)C(=O)N([C@@H](C)CO)C[C@H](C)[C@@H](CN(C)S(=O)(=O)c1cccc(OC)c1)O2 | . | . | -10.1 | . | -0.4
CC(C)n1c(NCc2nc3ccccc3n2C)nc2ccccc21 | 2.7 | -5.0 | . | -1.1 | .
COc1ccc(C)cc1S(=O)(=O)N1CCN(C(=O)c2ncoc2-c2ccc(F)cc2)CC1 | -15.4 | -5.0 | 5.5 | 3.3 | 0.4
C=C(C)COc1ccc(-c2[nH]ncc2-c2ccc(OC)cc2)c(O)c1 | 55.5* | -1.8 | 0.6 | 42.4 | 0.5
O=C(Cn1ncc(Cl)c(Cl)c1=O)NC(=O)NC1CCCCC1 | 104.1* | -2.3 | 96.3* | 48.9 | 1.7
CC(=O)OCC1OC(n2cc(F)c(=O)[nH]c2=O)C(OC(C)=O)C1OC(C)=O (configuration not stated) | 15.1 | -1.3 | 2.7 | 0.6 | 0.2
COc1ccc(Oc2cn[nH]c2-c2ccc(O)cc2O)cc1 | 12.6 | . | . | . | .
CC(=O)Nc1ccc(CN2C(=O)C(Cc3ccccc3)ON=C2c2cccc(F)c2)cc1 (configuration not stated) | -22.2 | 3.7 | -19.2 | 83.2* | -0.2
O=C(CCSc1nc(-c2ccco2)cc(C(F)(F)F)n1)NCC1CCCO1 (configuration not stated) | -3.2 | . | . | . | .
c1ccc(COc2cccc(-c3cc4nc(NCCOc5ccccc5)ccn4n3)c2)cc1 | 27.1 | -5.8 | -3.0 | -7.8 | 0.0
Cc1ccc(C(=O)NCCSC(C)(C)C)cc1 | 52.5* | . | 3.5 | 16.2 | .
Cc1[nH]n(-c2ccccc2)c(=O)c1N=Nc1cccc(C(=O)O)c1 | 58.5* | -1.3 | 24.2 | -48.3 | 0.0
C[C@H]1CN([C@@H](C)CO)C(=O)c2cc(NC(=O)Nc3ccc4c(c3)OCO4)ccc2O[C@H]1CN(C)Cc1ccccc1 | . | . | -4.3 | . | -0.1
SMILES | TWEAK-Fn14 inh | CaV13 ICDI inh | LGR2 antag | TROY NFkB inh | Xi reactivation
O=C(C[C@@H]1CC[C@@H](NC(=O)Nc2ccc(C(F)(F)F)cc2)[C@H](CO)O1)NCc1cc(F)cc(F)c1 | . | . | 4.0 | . | -0.3
CC[n+]1cccc(-c2nc3ccccc3s2)c1 | 69.4* | -5.5 | 14.6 | 64.1* | 0.0
CCCN1[C@H](C(=O)Nc2nccs2)[C@@H](CO)[C@@H]2Cn3c(ccc(-c4ccccc4OC)c3=O)[C@@H]21 | . | . | 4.5 | . | 0.4
CC(C)[C@@H]1COCc2cn(nn2)CC[C@@H](Cc2ccc(Cl)cc2)C(=O)N1 | . | . | . | . | 0.0
CO[C@H]1CN(C)C(=O)c2cc(NS(=O)(=O)CC(F)(F)F)ccc2OC[C@@H](C)N(CC2CCCCC2)C[C@H]1C | . | . | 3.9 | . | 0.2
C[C@@H]1CN([C@@H](C)CO)C(=O)c2cccc(NC(=O)Nc3ccc(F)cc3)c2O[C@H]1CN(C)C(=O)Nc1ccc2c(c1)OCO2 | . | . | -0.3 | . | -1.1
Cc1ccc(Cc2c(C)c(C#N)c3[nH]c4ccccc4n3c2=O)cc1 | 61.4* | 1.1 | 11.1 | 59.7* | -0.1

Source: PubChem (several laboratories)
